# Results published in ChEMBL document CHEMBL3399918, “In vitro radical scavenging and cytotoxic activities of novel hybrid selenocarbamates” (Bioorg Med Chem, 2015).
# Active and inactive are the calls of the source. No cut-off for these calls is given here.
# What was measured:
# [1] = Glutathione peroxidase-like activity assessed as reduction in H2O2 reduction by tiophenol based UV absorption spectrometry
# Procedure, shortened: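 Iwaoka–Tomoda thiophenol method. Compound in ethanol at 0.1 mg/mL, mixed in equal volumes with 2 mM PhSH in ethanol and 5 mM H2O2 in ethanol (stock concentrations). Data collected every 5 s. Negative control contained compound, vehicle and PhSH without H2O2. Triplicate; mean ± SD.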
# [2] = Antioxidant activity assessed as ABTS radical scavenging activity at 0.1 mg/ml after 6 mins; type: physicochemical; conditions: 0.1 h
# Procedure, shortened: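 Diluted with 50% ethanol to A741 0.700 ± 0.02. A741 decrease read after 6 min against a 50% ethanol blank. % scavenged relative to a vehicle-plus-radical control. Quadruplicate.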
# [3] = system: HT-29; assay: Cytotoxicity against human HT-29 cells after 72 hrs by MTT assay; type: functional; conditions: HT-29, 72 h
# Procedure, shortened: (§1)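 CCRF-CEM, HT-29, PC-3 and HTB-54 cells grown in RPMI 1640 with 10% foetal calf serum, 2 mM L-glutamine, penicillin/streptomycin, 10 mM HEPES (pH 7.4). Five concentrations, 0.01–100 μM, 72 h at 37 °C, 5% CO2; MTT read-out. GI50, TGI and LC50 versus untreated controls; at least 3 independent experiments in quadruplicate.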
# [4] = Cytotoxicity against human PC3 cells after 72 hrs by MTT assay; type: functional; conditions: PC-3, 72 h; procedure, shortened: as §1
# [5] = Cytotoxicity against human 184B5 cells after 72 hrs by MTT assay; type: cell-based
# Procedure, shortened: (§2)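 Non-malignant lines: 184B5 (normal breast) in Hams F-12/DMEM (50:50) with published supplements; BEAS-2B (bronchial epithelium) in Hams F-12/DMEM (50:50) with 10% foetal calf serum, 2 mM L-glutamine, penicillin/streptomycin. Compounds at five concentrations, 0.01–100 μM, 72 h, 37 °C, 5% CO2; MTT read-out. GI50, TGI, LC50 relative to untreated controls; ≥3 independent experiments in quadruplicate.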
# [6] = Antioxidant activity assessed as DPPH radical scavenging activity at 0.5 mg/ml after 180 mins; type: physicochemical; conditions: 3 h
# Procedure, shortened: (§3)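 Compounds in absolute ethanol, serially diluted from 1 mg/mL, mixed 1:1 with […] in ethanol. Final range 0.016–0.5 mg/mL, 6 concentrations. Incubated at 37 °C in the dark, with decolourisation followed at 517 nm at several time intervals. % scavenged = (A vehicle control − A sample)/A control × 100. Quadruplicate; mean ± SD.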
# [7] = Antioxidant activity assessed as DPPH radical scavenging activity at 0.25 mg/ml; type: physicochemical; conditions: TDE = time-dependent effect; procedure, shortened: as §3
# [8] = system: CCRF-CEM; assay: Cytotoxicity against human CCRF-CEM cells after 72 hrs by MTT assay; type: functional; procedure, shortened: as §1
# [9] = Cytotoxicity against human BEAS2B cells after 72 hrs by MTT assay; type: cell-based, BEAS-2B; procedure, shortened: as §2
# [10] = system: MCF7; assay: Cytotoxicity against human MCF7 cells after 72 hrs by MTT assay; type: functional; conditions: MCF7, 72 h
# Procedure, shortened: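 MCF-7 cells grown in EMEM with 10% foetal calf serum, 2 mM L-glutamine, 100 units/mL penicillin, 100 µg/mL streptomycin. Exposed to five concentrations between 0.01 and 100 μM for 72 h, 37 °C, humidified 5% CO2; MTT read-out. GI50, TGI, LC50 relative to untreated controls; ≥3 independent experiments in quadruplicate.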
# [11] = Antioxidant activity assessed as ABTS radical scavenging activity by measuring Trolox equivalent antioxidant capacity after 6 mins; type: physicochemical; conditions: 0.1 h
# Procedure, shortened: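 ABTS dissolved in deionized water at 1 mg/mL, oxidised to radical cation with potassium persulfate (2.45 mM final), kept overnight at room temperature in dark, then diluted with 50% ethanol to A741 = 0.700 ± 0.02. Compound (1 mg/mL ethanol stock) added 1:10 (0.1 mg/mL); A741 decrease read after 6 min against 50% ethanol blank. Trolox positive control; quadruplicate; TEAC from calibration curve.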
# [12] = Cytotoxicity against human HTB-54 cells after 72 hrs by MTT assay; type: functional; conditions: HTB-54, 72 h; procedure, shortened: as §1
# [13] = read-out: LC50 (the source's name)
compound,measurement,setting,value
CC(C)COC(=O)Nc1ccc([Se][Se]c2ccc(NC(=O)OCC(C)C)cc2)cc1,Activity,[1],inactive
same,inhibition (INH),[2],29.6%
same,GI50,[3],19.9 µM
same,LC50,[3],77.4 µM
same,TGI,[3],48.6 µM
same,GI50,[4],24.2 µM
same,LC50 (concentration causing 50% net cell kill),[4],73.7 µM
same,TGI,[4],48.9 µM
same,GI50 at 72 h,[5]; 184B5 cells,5.5 µM
same,LC50,"[5]; 184b5, 72 h",56.6 µM
same,TGI,"[5]; 184b5, 72 h",10.5 µM
same,inhibition (INH),[6],66.5%
same,inhibition (INH),[7],tde
same,GI50,[8],9.8 µM
same,LC50,[8],70.2 µM
same,TGI,[8],39.8 µM
same,GI50 at 72 h,[9]; BEAS2B cells,13.1 µM
same,LC50,"[9]; beas-2b, 72 h",72.4 µM
same,TGI,"[9]; beas-2b, 72 h",42.7 µM
same,GI50,[10],19 µM
same,TGI,[10],49.7 µM
same,CC50,[10]; [13],80.5 µM
same,Activity,[11],20 µg/µL
same,GI50,[12],29 µM
same,TGI,[12],52.9 µM
same,CC50,[12]; [13],76.9 µM
